Measurements reported in ChEMBL document CHEMBL1147968, “Novel lbeta-methylcarbapenems having cyclic sulfonamide moieties: synthesis and evaluation of in vitro antibacterial activity” (2007).
≈ marks a conversion by molar mass, not a printed value.

Assays:
Type in all cases: functional
Staphylococcus aureus = assay: Antibacterial activity against Staphylococcus aureus 1218 after 18 to 24 hrs by agar dilution method
How it was run: (§1)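 MICs were determined by agar dilution on test agar. An overnight tryptosoy broth culture was diluted in the same broth to about 10⁶ cells/mL and spotted with an inoculating device onto agar containing serial twofold dilutions of compound. Plates were incubated at 37 °C for 18–20 h, and the MIC was the lowest concentration with no visible growth.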

Staphylococcus = assay: Antibacterial activity against coagulase negative Staphylococcus after 18 to 24 hrs by agar dilution method
How it was run: (§2)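 Agar dilution on test agar holding serial twofold dilutions of compound. Overnight tryptosoy broth cultures were diluted in the same broth to about 10⁶ cells/mL and spotted with an inoculating device. Plates were incubated at 37 °C for 18–20 h.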

Enterococcus faecalis = assay: Antibacterial activity against Enterococcus faecalis 2347 after 18 to 24 hrs by agar dilution method; how it was run: as §1
Streptococcus pyogenes = assay: Antibacterial activity against Streptococcus pyogenes 9889 after 18 to 24 hrs by agar dilution method; how it was run: as §2
Streptococcus agalactiae = assay: Antibacterial activity against Streptococcus agalactiae 32 after 18 to 24 hrs by agar dilution method; how it was run: as §1
Streptococcus pneumoniae = assay: Antibacterial activity against Streptococcus pneumoniae 0025 after 18 to 24 hrs by agar dilution method; how it was run: as §1
Haemophilus influenzae = assay: Antibacterial activity against Haemophilus influenzae 1210 after 18 to 24 hrs by agar dilution method; how it was run: as §1
Escherichia coli = assay: Antibacterial activity against Escherichia coli 04 after 18 to 24 hrs by agar dilution method; how it was run: as §1
Klebsiella pneumoniae = assay: Antibacterial activity against Klebsiella pneumoniae 523 after 18 to 24 hrs by agar dilution method; how it was run: as §1
Citrobacter freundii = assay: Antibacterial activity against Citrobacter freundii 323 after 18 to 24 hrs by agar dilution method; how it was run: as §1
Enterobacter cloacae = assay: Antibacterial activity against Enterobacter cloacae 34 after 18 to 24 hrs by agar dilution method; how it was run: as §1
Serratia marcescens = assay: Antibacterial activity against Serratia marcescens 3349 after 18 to 24 hrs by agar dilution method; how it was run: as §1
Acinetobacter baumannii = assay: Antibacterial activity against Acinetobacter baumannii 2289 after 18 to 24 hrs by agar dilution method; how it was run: as §1
Pseudomonas aeruginosa = assay: Antibacterial activity against Pseudomonas aeruginosa 5455 after 18 to 24 hrs by agar dilution method; how it was run: as §1

Compound | MIC (Staphylococcus aureus) | MIC (Staphylococcus) | MIC (Enterococcus faecalis) | MIC (Streptococcus pyogenes) | MIC (Streptococcus agalactiae) | MIC (Streptococcus pneumoniae) | MIC (Haemophilus influenzae) | MIC (Escherichia coli) | MIC (Klebsiella pneumoniae) | MIC (Citrobacter freundii) | MIC (Enterobacter cloacae) | MIC (Serratia marcescens) | MIC (Acinetobacter baumannii) | MIC (Pseudomonas aeruginosa)
C[C@@H](O)C1C(=O)N2C(C(=O)O)=C(S[C@@H]3CN[C@H](CN4CCOS4(=O)=O)C3)[C@H](C)C12 (some centres not stated) | 3.12 µg/mL (≈ 6.97 µM) | 0.098 µg/mL (≈ 0.219 µM) | 6.25 µg/mL (≈ 14 µM) | 0.02 µg/mL (≈ 0.0447 µM) | 0.02 µg/mL (≈ 0.0447 µM) | 0.013 µg/mL (≈ 0.029 µM) | 6.25 µg/mL (≈ 14 µM) | 0.049 µg/mL (≈ 0.109 µM) | 0.098 µg/mL (≈ 0.219 µM) | 0.195 µg/mL (≈ 0.436 µM) | 0.098 µg/mL (≈ 0.219 µM) | 0.198 µg/mL (≈ 0.442 µM) | 12.5 µg/mL (≈ 27.9 µM) | 12.5 µg/mL (≈ 27.9 µM)
CC1CN(C[C@@H]2C[C@H](SC3=C(C(=O)O)N4C(=O)C([C@@H](C)O)C4[C@H]3C)CN2)S(=O)(=O)N1 (some centres not stated) | 25 µg/mL (≈ 54.3 µM) | 0.391 µg/mL (≈ 0.849 µM) | 25 µg/mL (≈ 54.3 µM) | 0.04 µg/mL (≈ 0.0868 µM) | 0.04 µg/mL (≈ 0.0868 µM) | 0.04 µg/mL (≈ 0.0868 µM) | 12.5 µg/mL (≈ 27.1 µM) | 0.198 µg/mL (≈ 0.43 µM) | 0.198 µg/mL (≈ 0.43 µM) | 0.198 µg/mL (≈ 0.43 µM) | 0.195 µg/mL (≈ 0.423 µM) | 0.195 µg/mL (≈ 0.423 µM) | 25 µg/mL (≈ 54.3 µM) | 25 µg/mL (≈ 54.3 µM)
C[C@@H](O)C1C(=O)N2C(C(=O)O)=C(S[C@@H]3CN[C@H](CN4CCN(Cc5ccccc5)S4(=O)=O)C3)[C@H](C)C12 (some centres not stated) | 3.12 µg/mL (≈ 5.81 µM) | 0.098 µg/mL (≈ 0.183 µM) | 3.12 µg/mL (≈ 5.81 µM) | 0.02 µg/mL (≈ 0.0373 µM) | 0.02 µg/mL (≈ 0.0373 µM) | 0.025 µg/mL (≈ 0.0466 µM) | 12.5 µg/mL (≈ 23.3 µM) | 0.195 µg/mL (≈ 0.363 µM) | 0.781 µg/mL (≈ 1.46 µM) | 0.781 µg/mL (≈ 1.46 µM) | 0.781 µg/mL (≈ 1.46 µM) | 6.25 µg/mL (≈ 11.6 µM) | 50 µg/mL (≈ 93.2 µM) | 100 µg/mL (≈ 186 µM)
